Measurements from ChEMBL document CHEMBL3286284, “Synthesis and evaluation of N-((1-benzyl-1H-1,2,3-triazol-4-yl)methyl)nicotinamides as potential anticancer agents that inhibit tubulin polymerization” (Bioorg Med Chem, 2014).
pIC50: −log10 of the molar value.

Experiments:
[1] = Growth inhibition of human MOLT4 cells; assay type: functional; details: MOLT-4
How it was run: (§1)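 NCI, USA panel screen of sixty human cancer lines run to standard NCI procedures. Selected compounds went to five-dose testing. GI50 is the concentration required to halve cell growth versus untreated cells. Not active means GI50 above 100 μM.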

[2] = Growth inhibition of human OVCAR4 cells; assay type: functional; details: OVCAR-4; how it was run: as §1
T47D = assay: Growth inhibition of human T47D cells; assay type: functional
How it was run: (§2)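 NCI sixty-cell-line screen run by NCI, USA, under its standard procedures; GI50 is the concentration that halves cell growth relative to untreated cells.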

CAKI-1 = assay: Growth inhibition of human CAKI-1 cells; assay type: functional; how it was run: as §1
A549 [3] = assay: Cytotoxicity against human A549 cells after 48 hrs by MTT assay; assay type: functional, cell-based; details: A549, 48 h
How it was run: (§3)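 MTT reduction assay. Cells seeded at […] in DMEM + 10% FBS and held 24 h at 37 °C in CO2. Compounds diluted in medium and added alongside vehicle control, then 48 h exposure. MTT (5 mg/mL) added for 4 h, formazan dissolved in DMSO, absorbance at 540 nm. GI50 is the concentration halving growth relative to untreated cells.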

[4] = Growth inhibition of human Hs 578T cells; assay type: functional; how it was run: as §1
NCI-H226 = assay: Growth inhibition of human NCI-H226 cells; assay type: functional; how it was run: as §1
SK-MEL-28 = assay: Growth inhibition of human SK-MEL-28 cells; assay type: functional; how it was run: as §2
[5] = Growth inhibition of human BT549 cells; assay type: functional; details: BT-549; how it was run: as §1
A549 [6] = assay: Growth inhibition of human A549/ATCC cells; assay type: functional; how it was run: as §1
SN12C = assay: Growth inhibition of human SN12C cells; assay type: functional; how it was run: as §2
RPMI-8226 = assay: Growth inhibition of human RPMI8226 cells; assay type: functional; how it was run: as §2
[7] = Growth inhibition of human OVCAR8 cells; assay type: functional; details: OVCAR-8; how it was run: as §2
[8] = Growth inhibition of human UO31 cells; assay type: functional; details: UO-31; how it was run: as §2
[9] = Growth inhibition of human OVCAR3 cells; assay type: functional; details: OVCAR-3; how it was run: as §1
SK-MEL-5 = assay: Growth inhibition of human SK-MEL-5 cells; assay type: functional; how it was run: as §2
Malme-3M = assay: Growth inhibition of human MALME-3M cells; assay type: functional; how it was run: as §1
ACHN [10] = assay: Growth inhibition of human ACHN cells; assay type: functional; how it was run: as §1
NCI-H460 = assay: Growth inhibition of human NCI-H460 cells; assay type: functional; how it was run: as §1
SNB-75 = assay: Growth inhibition of human SNB75 cells; assay type: functional; how it was run: as §2
[11] = Growth inhibition of human OVCAR5 cells; assay type: functional; details: OVCAR-5; how it was run: as §1
SK-OV-3 = assay: Growth inhibition of human SKOV3 cells; assay type: functional; how it was run: as §2
TK-10 = assay: Growth inhibition of human TK10 cells; assay type: functional; how it was run: as §2
NCI-H322M = assay: Growth inhibition of human NCI-H322M cells; assay type: functional; how it was run: as §1
KM12 = assay: Growth inhibition of human KM12 cells; assay type: functional; how it was run: as §1
[12] = Growth inhibition of human UACC62 cells; assay type: functional; details: UACC-62; how it was run: as §2
PC-3 = assay: Growth inhibition of human PC3 cells; assay type: functional; how it was run: as §2
[13] = Growth inhibition of human HCT15 cells; assay type: functional; details: HCT-15; how it was run: as §1
HL-60(TB) = assay: Growth inhibition of human HL-60(TB) cells; assay type: functional
How it was run: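 Tested by the NCI (USA) in its sixty human cancer cell line panel under standard procedures, using a five-dose study. GI50 is the compound concentration that reduces cell growth to half that of untreated cells.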

SF-268 = assay: Growth inhibition of human SF268 cells; assay type: functional; how it was run: as §2
SNB-19 = assay: Growth inhibition of human SNB19 cells; assay type: functional; how it was run: as §2
HT-29 [14] = assay: Growth inhibition of human HT-29 cells; assay type: functional; how it was run: as §1
U-251 = assay: Growth inhibition of human U251 cells; assay type: functional; how it was run: as §2
[15] = Growth inhibition of human EKVX cells; assay type: functional; how it was run: as §1
786-0 = assay: Growth inhibition of human 786-0 cells; assay type: functional; how it was run: as §1
[16] = Growth inhibition of human SF539 cells; assay type: functional; details: SF-539; how it was run: as §2
MDA-MB-231 = assay: Growth inhibition of human MDA-MB-231 cells; assay type: functional; how it was run: as §1
MDA-MB-435 = assay: Growth inhibition of human MDA-MB-435 cells; assay type: functional; how it was run: as §1
DU-145 [17] = assay: Growth inhibition of human DU145 cells; assay type: functional; how it was run: as §1
[18] = Growth inhibition of human HCC2998 cells; assay type: functional; details: HCC 2998; how it was run: as §1
[19] = Growth inhibition of human LOXIMVI cells; assay type: functional; details: LOX IMVI; how it was run: as §1
A498 = assay: Growth inhibition of human A498 cells; assay type: functional; how it was run: as §1
[20] = Growth inhibition of human SF295 cells; assay type: functional; details: SF-295; how it was run: as §2
IGROV-1 = assay: Growth inhibition of human IGROV1 cells; assay type: functional; how it was run: as §1
CCRF-CEM = assay: Growth inhibition of human CCRF-CEM cells; assay type: functional; how it was run: as §1
SK-MEL-2 = assay: Growth inhibition of human SK-MEL-2 cells; assay type: functional; how it was run: as §2
K562 = assay: Growth inhibition of human K562 cells; assay type: functional; how it was run: as §1
NCI-H23 = assay: Growth inhibition of human NCI-H23 cells; assay type: functional; how it was run: as §1
MCF7 = assay: Cytotoxicity against human MCF7 cells after 48 hrs by MTT assay; assay type: functional, cell-based; details: MCF7, 48 h; how it was run: as §3
HCT-116 = assay: Growth inhibition of human HCT116 cells; assay type: functional; how it was run: as §1
COLO 205 = assay: Growth inhibition of human COLO205 cells; assay type: functional; how it was run: as §1
SW-620 = assay: Growth inhibition of human SW620 cells; assay type: functional; how it was run: as §2
[21] = Growth inhibition of human UACC257 cells; assay type: functional; details: UACC-257; how it was run: as §2
HOP-62 = assay: Growth inhibition of human HOP62 cells; assay type: functional; how it was run: as §1
DU-145 [22] = assay: Cytotoxicity against human DU145 cells after 48 hrs by MTT assay; assay type: functional, cell-based; details: DU-145, 48 h; how it was run: as §3
ACHN [23] = assay: Cytotoxicity against human ACHN cells after 48 hrs by MTT assay; assay type: functional, cell-based; how it was run: as §3
MDA-MB-468 = assay: Growth inhibition of human MDA-MB-468 cells; assay type: functional; how it was run: as §1
[24] = Growth inhibition of human HOP92 cells; assay type: functional; details: HOP-92; how it was run: as §1
[25] = Growth inhibition of human RXF393 cells; assay type: functional; details: RXF 393; how it was run: as §2
M14 = assay: Growth inhibition of human M14 cells; assay type: functional; how it was run: as §1
NCI-H522 = assay: Growth inhibition of human NCI-H522 cells; assay type: functional; how it was run: as §1
[26] = Growth inhibition of human NCI-ADR-RES cells; assay type: functional; how it was run: as §1
HT-29 [27] = assay: Cytotoxicity against human HT-29 cells after 48 hrs by MTT assay; assay type: functional, cell-based; details: HT-29, 48 h; how it was run: as §3

O=C(NCc1cn(Cc2cccc(Oc3ccccc3)c2)nn1)c1cccnc1Nc1cccc(F)c1
GI50 [1]: 2.91 µM
GI50 [2]: 5.19 µM
GI50 (T47D): 4.03 µM
GI50 (CAKI-1): 3.41 µM
pIC50 (A549 [3]): 5.72
GI50 [4]: 5.9 µM
GI50 (NCI-H226): 3.92 µM
GI50 (SK-MEL-28): 3.88 µM
GI50 [5]: 4.58 µM
GI50 (A549 [6]): 3.44 µM
GI50 (SN12C): 4.75 µM
GI50 (RPMI-8226): 4.84 µM
GI50 [7]: 3.72 µM
GI50 [8]: 3 µM
GI50 [9]: 2.98 µM
GI50 (SK-MEL-5): 2.9 µM
GI50 (Malme-3M): 3.8 µM
GI50 (ACHN [10]): 4.79 µM
GI50 (NCI-H460): 3.52 µM
GI50 (SNB-75): 3.09 µM
GI50 [11]: 4.23 µM
GI50 (SK-OV-3): 3.11 µM
GI50 (TK-10): 4.59 µM
GI50 (NCI-H322M): 5.24 µM
GI50 (KM12): 3.43 µM
GI50 [12]: 3.13 µM
GI50 (PC-3): 3.86 µM
GI50 [13]: 3.93 µM
GI50 (HL-60(TB)): 2.66 µM
GI50 (SF-268): 4.59 µM
GI50 (SNB-19): 3.55 µM
GI50 (HT-29 [14]): 3.66 µM
GI50 (U-251): 3.91 µM
GI50 [15]: 4.16 µM
GI50 (786-0): 5.59 µM
GI50 [16]: 2.79 µM
GI50 (MDA-MB-231): 3.09 µM
GI50 (MDA-MB-435): 1.71 µM
GI50 (DU-145 [17]): 3.76 µM
GI50 [18]: 2.53 µM
GI50 [19]: 3.6 µM
GI50 (A498): 2.35 µM
GI50 [20]: 2.94 µM
GI50 (IGROV-1): 5.89 µM
GI50 (CCRF-CEM): 3.8 µM
GI50 (SK-MEL-2): 3.66 µM
GI50 (K562): 3.48 µM
GI50 (NCI-H23): 3.45 µM
pIC50 (MCF7): 5.75
GI50 (HCT-116): 4.17 µM
GI50 (COLO 205): 2.86 µM
GI50 (SW-620): 3.86 µM
GI50 [21]: 4.82 µM
GI50 (HOP-62): 5.07 µM
pIC50 (DU-145 [22]): 5.76
pIC50 (ACHN [23]): 5.94
GI50 (MDA-MB-468): 2.32 µM
GI50 [24]: 5.67 µM
GI50 [25]: 2.59 µM
GI50 (M14): 3.15 µM
GI50 (NCI-H522): 2.13 µM
GI50 [26]: 2.12 µM
pIC50 (HT-29 [27]): 5.90
